Assay results reported in ChEMBL document CHEMBL4680134, “Structural optimization of natural product nordihydroguaretic acid to discover novel analogues as AcrB inhibitors” (Eur J Med Chem, 2020).

What was measured:
[1] = target: T1, Multidrug efflux pump subunit AcrB (Escherichia coli (strain K12)) (UniProt P31224); experiment: Inhibition of AcrB in Escherichia coli BW25113 assessed as potentiation of tetraphenylphosphonium induced antibacterial activity by measuring tetraphenylphosphonium MIC at 32 ug/ml measured after 18 hrs by checkerboard titration method (reference value: 1024 ug/ml); conditions: dose 32.0 µg/ml
T1 sequence (whole entry): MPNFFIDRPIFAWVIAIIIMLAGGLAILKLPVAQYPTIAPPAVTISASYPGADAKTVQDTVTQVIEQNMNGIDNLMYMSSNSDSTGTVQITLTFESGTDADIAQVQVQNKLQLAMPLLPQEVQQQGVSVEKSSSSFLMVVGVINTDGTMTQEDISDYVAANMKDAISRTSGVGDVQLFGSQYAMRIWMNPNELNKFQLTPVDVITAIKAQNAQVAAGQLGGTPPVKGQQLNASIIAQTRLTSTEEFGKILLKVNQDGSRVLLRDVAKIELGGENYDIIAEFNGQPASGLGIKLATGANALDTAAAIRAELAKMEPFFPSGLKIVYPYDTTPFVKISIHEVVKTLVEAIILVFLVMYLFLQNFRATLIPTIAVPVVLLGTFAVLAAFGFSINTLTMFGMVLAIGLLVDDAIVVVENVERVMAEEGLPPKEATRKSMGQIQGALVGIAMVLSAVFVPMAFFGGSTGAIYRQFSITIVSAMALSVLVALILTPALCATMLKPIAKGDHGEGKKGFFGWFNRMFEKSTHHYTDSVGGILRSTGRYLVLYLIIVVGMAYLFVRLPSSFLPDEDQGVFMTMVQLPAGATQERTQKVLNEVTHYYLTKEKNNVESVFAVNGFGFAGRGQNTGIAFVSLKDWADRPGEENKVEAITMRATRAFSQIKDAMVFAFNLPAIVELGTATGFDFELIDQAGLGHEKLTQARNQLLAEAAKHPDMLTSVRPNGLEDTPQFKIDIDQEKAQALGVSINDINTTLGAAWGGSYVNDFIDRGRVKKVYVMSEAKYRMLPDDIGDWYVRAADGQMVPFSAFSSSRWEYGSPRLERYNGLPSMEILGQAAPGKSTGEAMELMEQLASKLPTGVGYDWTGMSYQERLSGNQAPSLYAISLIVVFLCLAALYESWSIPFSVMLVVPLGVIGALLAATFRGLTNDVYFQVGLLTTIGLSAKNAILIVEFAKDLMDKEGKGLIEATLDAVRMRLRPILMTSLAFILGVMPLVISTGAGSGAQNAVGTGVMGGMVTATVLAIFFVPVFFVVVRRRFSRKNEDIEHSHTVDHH

[2] = target: T1, Multidrug efflux pump subunit AcrB (Escherichia coli (strain K12)); experiment: Inhibition of AcrB in Escherichia coli BW25113 assessed as potentiation of levofloxacin induced antibacterial activity by measuring levofloxacin MIC at 128 ug/ml measured after 18 hrs by checkerboard titration method (reference value: 0.06 ug/ml); conditions: dose 128.0 µg/ml
[3] = target: T1, Multidrug efflux pump subunit AcrB (Escherichia coli (strain K12)); experiment: Inhibition of AcrB in Escherichia coli BW25113 assessed as potentiation of tetraphenylphosphonium induced antibacterial activity by measuring tetraphenylphosphonium MIC at 64 ug/ml measured after 18 hrs by checkerboard titration method (reference value: 1024 ug/ml); conditions: dose 64.0 µg/ml
[4] = target: T1, Multidrug efflux pump subunit AcrB (Escherichia coli (strain K12)); experiment: Inhibition of AcrB in Escherichia coli BW25113 assessed as potentiation of chloramphenicol induced antibacterial activity by measuring chloramphenicol MIC at 64 ug/ml measured after 18 hrs by checkerboard titration method (reference value: 8 ug/ml); conditions: dose 64.0 µg/ml
[5] = target: T1, Multidrug efflux pump subunit AcrB (Escherichia coli (strain K12)); experiment: Inhibition of AcrB in Escherichia coli BW25113 assessed as potentiation of rifampicin induced antibacterial activity by measuring rifampicin MIC at 128 ug/ml measured after 18 hrs by checkerboard titration method (reference value: 16 ug/ml); conditions: dose 128.0 µg/ml
[6] = Growth inhibition of Escherichia coli harboring AcrB deletion mutant at 64 ug/ml after 18 hrs by broth microdilution assay; conditions: dose 64 µg/ml
In short: (§1)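 MIC determined by 96-well broth microdilution in E. coli BW25113 expressing AcrB ((+)AcrB) and an isogenic acrB-deleted strain ((-)AcrB). Used to set the compound concentrations for synergy testing that produce no direct antibacterial effect.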

[7] = target: T1, Multidrug efflux pump subunit AcrB (Escherichia coli (strain K12)); experiment: Inhibition of AcrB in Escherichia coli BW25113 assessed as potentiation of erythromycin induced antibacterial activity by measuring erythromycin MIC at 32 ug/ml measured after 18 hrs by checkerboard titration method (reference value: 64 ug/ml); conditions: dose 32.0 µg/ml
[8] = target: T1, Multidrug efflux pump subunit AcrB (Escherichia coli (strain K12)); experiment: Inhibition of AcrB in Escherichia coli BW25113 assessed as potentiation of rifampicin induced antibacterial activity by measuring rifampicin MIC at 64 ug/ml measured after 18 hrs by checkerboard titration method (reference value: 16 ug/ml); conditions: dose 64.0 µg/ml
[9] = target: T1, Multidrug efflux pump subunit AcrB (Escherichia coli (strain K12)); experiment: Inhibition of AcrB in Escherichia coli BW25113 assessed as potentiation of erythromycin induced antibacterial activity by measuring erythromycin MIC at 16 ug/ml measured after 18 hrs by checkerboard titration method (reference value: 64 ug/ml); conditions: dose 16.0 µg/ml
[10] = target: T1, Multidrug efflux pump subunit AcrB (Escherichia coli (strain K12)); experiment: Inhibition of AcrB in Escherichia coli BW25113 assessed as potentiation of rifampicin induced antibacterial activity by measuring rifampicin MIC at 16 ug/ml measured after 18 hrs by checkerboard titration method (reference value: 16 ug/ml); conditions: dose 16.0 µg/ml
[11] = target: T1, Multidrug efflux pump subunit AcrB (Escherichia coli (strain K12)); experiment: Inhibition of AcrB in Escherichia coli BW25113 assessed as potentiation of erythromycin induced antibacterial activity by measuring erythromycin MIC at 128 ug/ml measured after 18 hrs by checkerboard titration method (reference value: 64 ug/ml); conditions: dose 128.0 µg/ml
[12] = Growth inhibition of Escherichia coli BW25113 expressing AcrB at 512 ug/ml after 18 hrs by broth microdilution assay; conditions: dose 512 µg/ml; in short: as §1
[13] = target: T1, Multidrug efflux pump subunit AcrB (Escherichia coli (strain K12)); experiment: Inhibition of AcrB in Escherichia coli BW25113 assessed as potentiation of chloramphenicol induced antibacterial activity by measuring chloramphenicol MIC at 16 ug/ml measured after 18 hrs by checkerboard titration method (reference value: 8 ug/ml); conditions: dose 16.0 µg/ml
[14] = target: T1, Multidrug efflux pump subunit AcrB (Escherichia coli (strain K12)); experiment: Inhibition of AcrB in Escherichia coli BW25113 assessed as potentiation of erythromycin induced antibacterial activity by measuring erythromycin MIC at 64 ug/ml measured after 18 hrs by checkerboard titration method (reference value: 64 ug/ml); conditions: dose 64.0 µg/ml
[15] = target: T1, Multidrug efflux pump subunit AcrB (Escherichia coli (strain K12)); experiment: Inhibition of AcrB in Escherichia coli BW25113 assessed as potentiation of chloramphenicol induced antibacterial activity by measuring chloramphenicol MIC at 128 ug/ml measured after 18 hrs by checkerboard titration method (reference value: 8 ug/ml); conditions: dose 128.0 µg/ml
[16] = target: T1, Multidrug efflux pump subunit AcrB (Escherichia coli (strain K12)); experiment: Inhibition of AcrB in Escherichia coli BW25113 assessed as potentiation of tetraphenylphosphonium induced antibacterial activity by measuring tetraphenylphosphonium MIC at 128 ug/ml measured after 18 hrs by checkerboard titration method (reference value: 1024 ug/ml); conditions: dose 128.0 µg/ml

| SMILES | MIC [1] | MIC [2] | MIC [3] | MIC [4] | MIC [5] | MIC [7] | MIC [8] | MIC [9] | MIC [10] | MIC [11] | MIC [13] | MIC [14] | MIC [15] | MIC [16] | growth inhibition (GI) [6] | growth inhibition (GI) [12] |
| --- | --- | --- | --- | --- | --- | --- | --- | --- | --- | --- | --- | --- | --- | --- | --- | --- |
| Oc1ccc(CCCc2ccc(O)c(O)c2)cc1O | 1020 µg/mL | 0.06 µg/mL | 512 µg/mL | 8 µg/mL | 16 µg/mL | 64 µg/mL | 16 µg/mL | 64 µg/mL | 16 µg/mL | 32 µg/mL | 8 µg/mL | 32 µg/mL | 8 µg/mL | 512 µg/mL | Non-Toxic | Non-Toxic |
| Cc1ccc(C(=O)NCCc2ccc(O)c(O)c2)cc1 | 1020 µg/mL | – | – | – | 16 µg/mL | 16 µg/mL | 16 µg/mL | 32 µg/mL | 16 µg/mL | – | 8 µg/mL | – | – | – | – | – |
| Oc1ccc(CCCCCc2ccc(O)c(O)c2)cc1O | 1020 µg/mL | 0.06 µg/mL | 1020 µg/mL | 8 µg/mL | 16 µg/mL | 64 µg/mL | 16 µg/mL | 64 µg/mL | 16 µg/mL | 64 µg/mL | 8 µg/mL | 64 µg/mL | 8 µg/mL | 512 µg/mL | – | Non-Toxic |

Now from value to compound, other results behind:

| MIC [1] | MIC [2] | MIC [3] | MIC [4] | MIC [5] | MIC [7] | MIC [8] | MIC [9] | MIC [10] | MIC [11] | MIC [13] | MIC [14] | MIC [15] | MIC [16] | SMILES | growth inhibition (GI) [6] | growth inhibition (GI) [12] |
| --- | --- | --- | --- | --- | --- | --- | --- | --- | --- | --- | --- | --- | --- | --- | --- | --- |
| 1020 µg/mL | 0.06 µg/mL | 1020 µg/mL | 8 µg/mL | 16 µg/mL | 64 µg/mL | 16 µg/mL | 64 µg/mL | 16 µg/mL | 32 µg/mL | 8 µg/mL | 64 µg/mL | 8 µg/mL | 1020 µg/mL | O=C(NCCc1ccc(O)c(O)c1)c1ccc(Br)cc1 | Non-Toxic | Non-Toxic |
| 512 µg/mL | 0.06 µg/mL | 512 µg/mL | 8 µg/mL | 16 µg/mL | 64 µg/mL | 16 µg/mL | 64 µg/mL | 16 µg/mL | 32 µg/mL | 8 µg/mL | 32 µg/mL | 4 µg/mL | 256 µg/mL | Oc1ccc(CCCCc2cc3cccc4ccc5cccc2c5c43)cc1O | Non-Toxic | Non-Toxic |
| 512 µg/mL | 0.06 µg/mL | 512 µg/mL | 8 µg/mL | 16 µg/mL | 64 µg/mL | 16 µg/mL | 64 µg/mL | 16 µg/mL | 64 µg/mL | 8 µg/mL | 64 µg/mL | 8 µg/mL | 512 µg/mL | Oc1ccc(CCCCCCc2ccc(O)c(O)c2)cc1O | Non-Toxic | Non-Toxic |
| 1020 µg/mL | 0.06 µg/mL | 512 µg/mL | 16 µg/mL | 16 µg/mL | 64 µg/mL | 16 µg/mL | 64 µg/mL | 16 µg/mL | 64 µg/mL | 16 µg/mL | 64 µg/mL | 16 µg/mL | 512 µg/mL | Oc1ccc(CCCCc2ccc(Cl)cc2)cc1O | Non-Toxic | Non-Toxic |
